ChEMBL document CHEMBL5370602, “Structure-Based Design of a Lead Compound Derived from Natural Schweinfurthins with Antitumor Properties That Target Oxysterol-Binding Protein” (J Med Chem, 2023)
Activity calls are given as the source filed them. The calls are words filed in the database; no cut-off is given here.

What was measured:
U-87 MG [1] = test: Induction of autophagy in human U-87 MG cells assessed as increase in LC3II expression at 0.05 to 1 uM incubated for 48 hrs by Western blot analysis; type: functional, cell-based; conditions: U-87MG ATCC
Outline: (§1)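 U-87 MG cells cultured two days, then exposed 48 h to increasing doses. Lysed in RIPA with protease inhibitors; 5 µg protein run on 4-20% SDS gels and transferred to PVDF. Probed for phospho/total AKT, S6, S6K, P62 and LC3, detected by ECL. Band intensities normalized to β-actin.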

[2] = Antitumor activity in high alert medicated patient derived human GBM1 cells xenografted in immunodeficient nude mouse model assessed as change in tumor volume at 50 mg/kg,ip QD cotreatment with Temozolomide at 42 mg/kg,po QD and measured after 11 days relative to control; type: functional; conditions: time 11 day
Outline: (§2)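 Female athymic nude mice bearing subcutaneous GBM1-HAM PDX fragments (20 mm³); treatment began day 11 post-implant at tumour volumes 75-196 mm³, 10 per group. Compound i.p. daily in cyclodextrin vehicle (17 days alone, 27 days in combination); temozolomide 42 mg/kg p.o. daily for 5 days in PBS/glucose/Tween 80. Calliper volumes three times weekly; body weight and clinical signs monitored.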

[3] = target: T1, Oxysterol-binding protein 1 (Homo sapiens) (UniProt P22059); test: Inhibition of human OSBP in human hTERT-RPE1 cells co-transfected with GFP-P4MSidM and TagBFP-betaGalT1 assessed as increase in PI4P at TGN by measuring GFP-P4M fluorescence and measured after 50 mins by immunofluorescence analysis; type: cell-based
T1 sequence (whole entry): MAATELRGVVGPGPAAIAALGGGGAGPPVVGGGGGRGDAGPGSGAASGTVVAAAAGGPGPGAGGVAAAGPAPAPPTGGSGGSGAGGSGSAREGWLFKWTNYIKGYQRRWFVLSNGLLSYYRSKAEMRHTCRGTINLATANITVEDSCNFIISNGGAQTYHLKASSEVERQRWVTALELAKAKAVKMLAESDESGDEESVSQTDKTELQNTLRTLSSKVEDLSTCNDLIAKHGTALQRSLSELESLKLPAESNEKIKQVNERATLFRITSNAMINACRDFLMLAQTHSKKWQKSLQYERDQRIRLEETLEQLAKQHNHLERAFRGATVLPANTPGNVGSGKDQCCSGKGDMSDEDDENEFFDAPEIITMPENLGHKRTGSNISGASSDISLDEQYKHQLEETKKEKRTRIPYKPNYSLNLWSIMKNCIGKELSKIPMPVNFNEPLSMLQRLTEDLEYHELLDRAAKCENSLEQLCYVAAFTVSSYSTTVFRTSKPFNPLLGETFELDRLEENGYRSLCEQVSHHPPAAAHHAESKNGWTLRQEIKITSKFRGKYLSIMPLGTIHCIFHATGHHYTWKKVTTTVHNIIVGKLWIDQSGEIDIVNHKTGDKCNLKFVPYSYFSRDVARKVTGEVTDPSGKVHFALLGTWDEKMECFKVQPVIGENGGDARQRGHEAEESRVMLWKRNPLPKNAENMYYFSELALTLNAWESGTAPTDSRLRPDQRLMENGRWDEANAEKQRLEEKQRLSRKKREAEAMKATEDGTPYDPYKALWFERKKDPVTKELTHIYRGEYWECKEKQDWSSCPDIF
Outline: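 hTERT-RPE-1 cells electroporated with GFP-P4M^SidM (PI4P probe) and TagBFP-βGalT1, plated 18-24 h. Timelapse confocal imaging at 37 °C after compound addition, with P4M-GFP intensity at the TGN tracked over time and compared before and 50 min after addition. Mean of 4 to 6 independent experiments ± SEM.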

[4] = Toxicity in immunodeficient nude mouse model xenografted with high alert medicated patient derived human GBM1 cells assessed as clinical symptoms at 50 mg/kg,ip QD for 27 days cotreatment with Temozolomide at 42 mg/kg,po QD for 5 days; type: organism-based; conditions: in vivo, 648 h, time 27 day; outline: as §2
[5] = Metabolic stability in mouse plasma assessed as compound remaining at 5 uM and measured after 120 mins by UPLC-MS/MS analysis; type: ADME, cell-free; conditions: read-out: Stability
Outline: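 Male mouse plasma at 37 °C with compound added from a 5 µM solution […]. Sampled at 0, 15, 30, 45, 60 and 120 min, quenched with acetonitrile and read by LC-MS/MS (MRM) in duplicate. Procaine positive control. Remaining % and t1/2 derived from MRM area relative to t = 0.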

U-87 MG [6] = test: Induction of autophagy in human U-87 MG cells assessed as decrease in P62 expression at 0.05 to 1 uM incubated for 48 hrs by Western blot analysis; type: functional, cell-based; conditions: U-87MG ATCC; outline: as §1
[7] = Toxicity in immunodeficient nude mouse model xenografted with high alert medicated patient derived human GBM1 cells assessed as body weight change at 20 mg/kg,ip QD for 27 days cotreatment with Temozolomide at 42 mg/kg,po QD for 5 days; type: organism-based; conditions: in vivo, 648 h, time 27 day; outline: as §2
[8] = Toxicity in immunodeficient nude mouse model xenografted with high alert medicated patient derived human GBM1 cells assessed as clinical symptoms at 20 mg/kg,ip QD for 27 days cotreatment with Temozolomide at 42 mg/kg,po QD for 5 days; type: organism-based; conditions: in vivo, 648 h, time 27 day; outline: as §2
[9] = Antitumor activity in high alert medicated patient derived human GBM1 cells xenografted in immunodeficient nude mouse model assessed as change in tumor volume at 50 mg/kg,ip QD and measured after 11 days relative to control; type: functional; conditions: time 11 day; outline: as §2
[10] = Antitumor activity in high alert medicated patient derived human GBM1 cells xenografted in immunodeficient nude mouse model assessed as tumor growth inhibition at 20 mg/kg,ip QD cotreatment with Temozolomide at 42 mg/kg,po QD and measured after 11 days; type: functional; conditions: GBM1, 264 h; outline: as §2
[11] = Antitumor activity in high alert medicated patient derived human GBM1 cells xenografted in immunodeficient nude mouse model assessed as tumor growth inhibition at 50 mg/kg,ip QD cotreatment with Temozolomide at 42 mg/kg,po QD and measured from 9 to 11 days; type: functional; outline: as §2
U-87 MG [12] = test: Antiproliferative activity against human U-87 MG cells assessed as inhibition of cell proliferation incubated for 72 hrs by CellTiter-Glo luminescent assay; type: functional, cell-based, U-87MG ATCC
Outline: (§3)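 A549 in RPMI 1640 and U-87MG in DMEM, each with 10% FCS and 1% glutamine, at 37 °C and 5% CO₂. Cells seeded at 3000/well, dosed the next day, treated 72 h. Viability read by CellTiter-Glo luminescence with DMSO-treated cells set to 100%. IC50 taken from survival curves over three independent experiments.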

[13] = Toxicity in immunodeficient nude mouse model xenografted with high alert medicated patient derived human GBM1 cells assessed as clinical symptoms at 50 mg/kg,ip QD for 17 days; type: organism-based; conditions: in vivo, 408 h, time 17 day; outline: as §2
A549 = test: Antiproliferative activity against human A549 cells assessed as inhibition of cell proliferation incubated for 72 hrs by CellTiter-Glo luminescent assay; type: functional, cell-based; conditions: A549, 72 h; outline: as §3

inhibition [3]: Active
remaining at 2 h, 5 µM [5]: 20.2%
IC50 (U-87 MG [12]): 12.4 nM
IC50 (A549): 733 nM
SMILES: CC1(C)CCc2c(O)cc(/C=C/c3cc(O)c4c(c3)C[C@@H]3C(C)(C)[C@H](OC=O)CC[C@@]3(C)O4)cc2O1
Activity (U-87 MG [1]): Dose-Dependent Effect
Activity [2]: 329.18%
Activity [4]: Non-Toxic
Activity (U-87 MG [6]): Dose-Dependent Effect
Activity [7]: Non-Toxic
Activity [8]: Non-Toxic
Activity [9]: 625.61%
TGDI at 20 mg/kg [10]: 1.75
TGDI at 50 mg/kg [11]: 2.07%
Activity [13]: Non-Toxic
